Here are results for 18 compounds from ChEMBL document CHEMBL1127551, “(6,7-Diaryldihydropyrrolizin-5-yl)acetic acids, a novel class of potent dual inhibitors of both cyclooxygenase and 5-lipoxygenase” (J Med Chem, 1994).

Bounds are passed on as bounds.

One assay concerns the target T1, Cyclooxygenase (Bos taurus, UniProt O62664+O62698).
T1 sequence (O62664 whole entry): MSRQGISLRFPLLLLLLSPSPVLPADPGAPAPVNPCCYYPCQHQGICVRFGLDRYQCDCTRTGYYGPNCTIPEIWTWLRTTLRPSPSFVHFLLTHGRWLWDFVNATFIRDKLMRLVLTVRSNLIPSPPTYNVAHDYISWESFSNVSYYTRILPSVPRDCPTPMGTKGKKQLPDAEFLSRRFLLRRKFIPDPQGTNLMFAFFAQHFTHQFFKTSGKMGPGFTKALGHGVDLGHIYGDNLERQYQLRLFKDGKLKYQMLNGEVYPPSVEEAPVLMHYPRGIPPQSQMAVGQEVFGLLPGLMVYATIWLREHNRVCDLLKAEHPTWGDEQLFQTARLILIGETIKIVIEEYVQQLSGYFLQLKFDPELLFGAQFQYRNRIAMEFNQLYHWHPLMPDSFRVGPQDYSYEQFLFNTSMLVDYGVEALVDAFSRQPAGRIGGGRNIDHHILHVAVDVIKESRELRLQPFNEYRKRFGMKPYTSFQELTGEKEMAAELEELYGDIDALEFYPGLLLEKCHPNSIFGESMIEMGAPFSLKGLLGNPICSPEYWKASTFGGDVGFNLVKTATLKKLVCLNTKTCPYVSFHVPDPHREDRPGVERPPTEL
T1 sequence (O62698 whole entry): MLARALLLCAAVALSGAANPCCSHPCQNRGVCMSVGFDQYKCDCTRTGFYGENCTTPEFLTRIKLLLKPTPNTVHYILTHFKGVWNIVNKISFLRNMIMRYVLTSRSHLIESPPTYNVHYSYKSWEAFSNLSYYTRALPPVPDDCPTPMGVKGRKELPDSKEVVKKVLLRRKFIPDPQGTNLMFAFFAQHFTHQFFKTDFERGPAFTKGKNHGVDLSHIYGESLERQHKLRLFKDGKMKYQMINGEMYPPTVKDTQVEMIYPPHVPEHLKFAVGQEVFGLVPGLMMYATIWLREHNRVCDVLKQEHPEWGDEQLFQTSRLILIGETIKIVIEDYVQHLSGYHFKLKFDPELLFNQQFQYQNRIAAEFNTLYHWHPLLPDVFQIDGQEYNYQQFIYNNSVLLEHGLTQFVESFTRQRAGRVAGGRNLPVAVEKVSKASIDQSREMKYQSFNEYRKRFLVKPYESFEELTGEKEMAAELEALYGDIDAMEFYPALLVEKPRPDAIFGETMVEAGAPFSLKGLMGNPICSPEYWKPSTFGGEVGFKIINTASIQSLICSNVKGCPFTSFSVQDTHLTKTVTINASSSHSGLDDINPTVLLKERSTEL
In words: Inhibition of Prostaglandin G/H synthase in bovine thrombocyte intact cell assay. The procedure, abridged:
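Intact thrombocytes isolated from fresh bovine blood by ficoll gradient centrifugation. Cells incubated with test compound, then stimulated with Ca-ionophore A 23187. IC50 taken as the average of at least two determinations.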

Assay [1] deals with T2, Arachidonate 5-lipoxygenase (Bos taurus, UniProt Q9BEG3).
T2 sequence (Q9BEG3 whole entry): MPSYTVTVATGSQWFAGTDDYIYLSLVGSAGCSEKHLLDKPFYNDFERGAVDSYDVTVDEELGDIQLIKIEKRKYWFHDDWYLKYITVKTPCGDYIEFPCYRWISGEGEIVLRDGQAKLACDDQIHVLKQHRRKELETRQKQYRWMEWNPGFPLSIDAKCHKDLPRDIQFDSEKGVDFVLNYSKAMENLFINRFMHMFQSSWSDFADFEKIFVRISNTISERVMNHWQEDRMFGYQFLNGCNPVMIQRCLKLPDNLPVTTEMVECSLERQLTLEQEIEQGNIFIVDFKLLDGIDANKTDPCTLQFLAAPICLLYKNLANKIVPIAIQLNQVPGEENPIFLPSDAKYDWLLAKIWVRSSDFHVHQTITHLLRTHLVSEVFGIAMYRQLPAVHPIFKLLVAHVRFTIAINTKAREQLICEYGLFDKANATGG
In words: Inhibition of 5-lipoxygenase in bovine PMNL cell assay. Type of assay: cell-based. The method in brief:
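Intact polymorphonuclear leukocytes isolated from fresh bovine blood by ficoll gradient centrifugation. Cells incubated with test compound, then stimulated with Ca-ionophore A 23187. IC50 taken as the average of at least two determinations.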

For assay [2], the target named is T3, Polyunsaturated fatty acid 5-lipoxygenase (Homo sapiens, UniProt P09917).
T3 sequence (P09917 whole entry): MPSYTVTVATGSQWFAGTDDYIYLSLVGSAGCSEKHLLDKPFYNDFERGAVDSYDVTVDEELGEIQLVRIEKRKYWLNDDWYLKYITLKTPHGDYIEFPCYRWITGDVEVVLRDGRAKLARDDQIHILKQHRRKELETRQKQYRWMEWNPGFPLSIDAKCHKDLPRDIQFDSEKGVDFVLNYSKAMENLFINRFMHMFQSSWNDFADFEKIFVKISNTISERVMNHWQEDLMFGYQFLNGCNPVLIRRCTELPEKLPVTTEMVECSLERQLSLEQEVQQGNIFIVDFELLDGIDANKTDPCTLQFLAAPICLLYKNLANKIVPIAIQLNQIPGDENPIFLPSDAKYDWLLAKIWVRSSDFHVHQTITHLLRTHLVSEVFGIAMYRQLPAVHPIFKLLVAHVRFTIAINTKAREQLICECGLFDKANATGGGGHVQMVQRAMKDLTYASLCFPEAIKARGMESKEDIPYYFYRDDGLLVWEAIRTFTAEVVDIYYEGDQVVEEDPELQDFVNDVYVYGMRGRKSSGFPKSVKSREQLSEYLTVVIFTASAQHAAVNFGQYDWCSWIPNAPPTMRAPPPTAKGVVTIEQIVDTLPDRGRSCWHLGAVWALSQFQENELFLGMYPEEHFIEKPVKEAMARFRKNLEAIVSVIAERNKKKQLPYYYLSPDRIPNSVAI
The assay can be described thus: Inhibition of human 5-lipoxygenase in human cells. The format is cell-based. The procedure, abridged: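 Intact PMNL isolated by Ficoll gradient centrifugation from fresh human blood; cells incubated with test compound, then stimulated with Ca-ionophore A 23187; 5-LO inhibition expressed as IC50.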

`CC1(C)Cc2c(-c3ccccc3)c(-c3ccc(Cl)cc3Cl)c(CC(=O)O)n2C1`: the IC50 (usually the concentration needed to halve the response being measured) against Cyclooxygenase amounted to 18000 nM; in assay [1] it was 2100 nM.

Consider `CC1(C)Cc2c(-c3ccc(Cl)cc3)c(-c3ccccc3)c(CC(=O)O)n2C1`, for which the IC50 at Cyclooxygenase came out at 3400 nM; in assay [1] it was 5200 nM.

In the case of `CC(=O)Nc1ccc(-c2c(-c3ccccc3)c3n(c2CC(=O)O)CC(C)(C)C3)cc1`, the IC50 against Cyclooxygenase came out at 800 nM; in assay [1] it was 10000 nM.

In the case of `CC1(C)Cc2c(-c3ccccc3)c(-c3ccc(C(C)(C)C)cc3)c(CC(=O)O)n2C1`, the IC50 against Cyclooxygenase was 20000 nM; in assay [1], 180 nM.

As for `CC1(C)Cc2c(-c3ccccc3)c(-c3ccc(N)cc3)c(CC(=O)O)n2C1`, the IC50 against Cyclooxygenase was found to be 1000 nM; in assay [1] it was 6000 nM.

Regarding `CC1(C)Cc2c(-c3ccccc3)c(-c3ccc(Cl)cc3)c(CC(=O)O)n2C1` [LICOFELONE], the values for the IC50 (against Cyclooxygenase; in assay [1]; in assay [2]) were 210 nM, 180 nM and 230 nM, respectively.

On to `CC1(C)Cc2c(-c3ccccc3)c(-c3ccccc3Cl)c(CC(=O)O)n2C1`, for which the IC50 amounted to 61000 nM on Cyclooxygenase and 4400 nM in assay [1].

As to `CC1(C)Cc2c(-c3ccccc3)c(-c3ccc(F)cc3)c(CC(=O)O)n2C1`, the IC50 on Cyclooxygenase is 3200 nM; in assay [1], more than 10000 nM.

As to `CC1(C)Cc2c(-c3ccccc3)c(-c3ccc(Cl)c(Cl)c3Cl)c(CC(=O)O)n2C1`, the IC50 on Cyclooxygenase is 12000 nM; in assay [1] it was 1800 nM.

Regarding `CC1(C)Cc2c(-c3ccccc3)c(-c3cc(Cl)ccc3Cl)c(CC(=O)O)n2C1`, the IC50 against Cyclooxygenase turned out to be 12000 nM; in assay [1] it was 4300 nM.

As to `COc1ccc(-c2c(-c3ccccc3)c3n(c2CC(=O)O)CC(C)(C)C3)cc1`, the IC50 against Cyclooxygenase was determined as 100 nM; in assay [1] it was 240 nM.

Regarding `O=C(O)Cc1c(-c2ccc(Cl)cc2)c(-c2ccccc2)c2n1CCC2`, the IC50 against Cyclooxygenase is 2000 nM; in assay [1], 1600 nM.

For the compound `CC1(C)Cc2c(-c3ccccc3)c(-c3cccc(Cl)c3)c(CC(=O)O)n2C1`, the results for the IC50 (at Cyclooxygenase; in assay [1]) were 3600 nM and 1700 nM, respectively.

In the case of `CC1(C)Cc2c(-c3ccccc3)c(-c3ccc(Cl)c(Cl)c3)c(CC(=O)O)n2C1`, the IC50 at Cyclooxygenase stood at 4500 nM; in assay [1], 1700 nM.

Regarding `CC1(C)Cc2c(-c3ccccc3)c(-c3ccc([N+](=O)[O-])cc3)c(CC(=O)O)n2C1`, the IC50 against Cyclooxygenase is 30 nM; in assay [1] it was 1500 nM.

On to `CC1(C)Cc2c(-c3ccccc3)c(-c3ccc(O)cc3)c(CC(=O)O)n2C1`, for which the IC50 amounted to 1600 nM against Cyclooxygenase and 7700 nM in assay [1].

For the compound `CC1(C)Cc2c(-c3ccccc3)c(-c3ccc(Oc4ccccc4)cc3)c(CC(=O)O)n2C1`, the IC50 at Cyclooxygenase came to 2000 nM; in assay [1] it was 1600 nM.

With `CC1(C)Cc2c(-c3ccccc3)c(-c3ccccc3)c(CC(=O)O)n2C1`, the results for the IC50 (on Cyclooxygenase; in assay [1]) were 100 nM and 4000 nM, respectively.
